Measurements published in ChEMBL document CHEMBL1165931, “Cytotoxic indole alkaloids from Melodinus tenuicaudatus” (J Nat Prod, 2010).

Experiments:
Type in all cases: functional, cell-based
HL-60 = assay: Cytotoxicity against human HL60 cells after 48 hrs by MTT assay
In short: (§1)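 Cells grown in RPMI-1640 or DMEM with 10% FBS at 37 °C under 5% CO2. Adherent lines (A-549, MCF-7, SMMC-7721, SW480) were left to attach for 12 h before dosing; suspension HL-60 was seeded just before dosing at 1 × 10^5 cells/mL. Compounds were given in DMSO at 0.0625, 0.32, 1.6, 8 and 40 µmol, in triplicate, for 48 h. Read-out by MTT; cisplatin and vinorelbine were positive controls.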

SMMC-7721 = assay: Cytotoxicity against human SMMC7721 cells after 48 hrs by MTT assay; in short: as §1
A549 = assay: Cytotoxicity against human A549 cells after 48 hrs by MTT assay; in short: as §1
MCF7 = assay: Cytotoxicity against human MCF7 cells after 48 hrs by MTT assay; in short: as §1
SW480 = assay: Cytotoxicity against human SW480 cells after 48 hrs by MTT assay; in short: as §1

SMILES	IC50 (HL-60)	IC50 (SMMC-7721)	IC50 (A549)	IC50 (MCF7)	IC50 (SW480)
CC[C@]12C=CCN3CCc4c(n(c5ccccc45)[C@@H](c4ccc5c(c4)[C@@]46CCN7CC=C[C@@]8(C[C@@H](C(=O)OC)[C@]4(N5)[C@@H]8C)[C@H]76)C1)[C@@H]32	1.1 µmol	3.2 µmol	4.8 µmol	2.9 µmol	1.4 µmol
CC[C@]12C=CCN3CCc4c(n(c5ccccc45)[C@@H](OC)C1)[C@@H]32	15.9 µmol	22.1 µmol	> 40 µmol	29.3 µmol	32.2 µmol
CC[C@]12C=CCN3CC[C@]4(C(=C(C(=O)OC)C1)Nc1cc(OC)ccc14)[C@@H]32	0.2 µmol	13.1 µmol	12.8 µmol	2.1 µmol	12.7 µmol
CC[C@]12C=CCN3CC[C@]4(C(=C(C(=O)OC)C1)Nc1cc5c(cc14)[C@@H]1[C@H](O5)[C@@H](O)[C@@]4(CC)CC(C(=O)OC)=C5Nc6ccccc6[C@@]56CCN1[C@@H]46)[C@@H]32 [MELODININE K]	0.1 µmol	3 µmol	5 µmol	2.7 µmol	5.7 µmol
COC(=O)[C@@H]1C[C@@]23C=CCN4CC[C@@]5(c6ccccc6N[C@]15[C@@H]2C)[C@@H]43 [VINDOLININE]	6.8 µmol	20.7 µmol	26.3 µmol	21.9 µmol	15.2 µmol
CCC1=C[C@@H]2CN(C1)Cc1c([nH]c3ccccc13)[C@@](C(=O)OC)(c1cc3c(cc1OC)N(C)[C@H]1[C@@](O)(C(=O)OC)[C@H](OC(C)=O)[C@]4(CC)C=CCN5CC[C@]31[C@@H]54)C2 [VINORELBINE]	< 0.06 µmol	4.7 µmol	26.1 µmol	17.2 µmol	> 40 µmol
